# Screening results as filed in PubChem BioAssay.
# Most compounds without a hit are left out; they make up all but 2.1% or so of the library.
# CRFBP-R2 agonist: CRF-BP/CRF-R2 complex agonism. AID 588473. activation, % at 13.2 µM. 0.46% of 350,000 active. HEK293 CRF-R2/CRF-BP, calcium dye fluorescence (FLIPR); percent of saturating CRF peptide response;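 active = activation of at least 50%, plus an integration ratio under a set limit after plate pattern correction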;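 also: plate controls were neutral control wells without compound for no effect and CRF at EC100 for full effect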
# VIM-2 inhibitor: inhibitors of Pseudomonas aeruginosa VIM-2 metallo-beta-lactamase | 0.89% of 290,000 active | purified VIM-2, nitrocefin hydrolysis, epi-absorbance fluorescence | inhibition, % at 5.6 µM | AID 1527;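 active = inhibition above the mean of all tested compounds plus 3 SD, cutoff set per screening run, cut at about 7.5% in these data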;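 also: red hydrolysis product quenches plate fluorescence so inhibitors raise well fluorescence; 0% = enzyme with DMSO and 100% = DMSO without enzyme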
# IMP-1 inh: blocks Pseudomonas aeruginosa IMP-1 metallo-beta-lactamase | purified IMP-1, nitrocefin hydrolysis, epi-absorbance fluorescence | inhibition, % at 5.6 µM | 0.45% of 290,000 active | AID 1556;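 active = inhibition above the mean plus 3 SD of all compounds in the same screening run, cut at about 4.5% in these data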;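 also: 0% = IMP-1 with DMSO and 100% = DMSO wells lacking enzyme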
#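 Assay system: purified IMP-1; Quantity: IMP-1 0.2 nM before substrate addition; Medium: HEPES buffer pH 7.1 with ZnSO4 and Brij 35; Incubation: 15 min enzyme–compound preincubation, then 25 min nitrocefin reaction, 25 °C; Signal: fluorescence quenching readout, ex 480/em 530 nm; Controls: DMSO with and without IMP-1; Repeats: singlicate testing.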
# TRPML3 ag: human mucolipin-3 channel agonism; Q8TDD5; HEK293 TRPML3-YFP, Fluo-8 calcium fluorescence; 100% = the carbachol control signal; activation, % at 3 µM; 0.29% of 220,000 active;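 active = activation above its plate's cutoff, the mean activation of the plate's test wells plus 3 SD, cut at about 12% in these data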;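 also: 0% = DMSO only wells and 100% = carbachol wells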
# Target sequence (Q8TDD5 whole entry, looked up): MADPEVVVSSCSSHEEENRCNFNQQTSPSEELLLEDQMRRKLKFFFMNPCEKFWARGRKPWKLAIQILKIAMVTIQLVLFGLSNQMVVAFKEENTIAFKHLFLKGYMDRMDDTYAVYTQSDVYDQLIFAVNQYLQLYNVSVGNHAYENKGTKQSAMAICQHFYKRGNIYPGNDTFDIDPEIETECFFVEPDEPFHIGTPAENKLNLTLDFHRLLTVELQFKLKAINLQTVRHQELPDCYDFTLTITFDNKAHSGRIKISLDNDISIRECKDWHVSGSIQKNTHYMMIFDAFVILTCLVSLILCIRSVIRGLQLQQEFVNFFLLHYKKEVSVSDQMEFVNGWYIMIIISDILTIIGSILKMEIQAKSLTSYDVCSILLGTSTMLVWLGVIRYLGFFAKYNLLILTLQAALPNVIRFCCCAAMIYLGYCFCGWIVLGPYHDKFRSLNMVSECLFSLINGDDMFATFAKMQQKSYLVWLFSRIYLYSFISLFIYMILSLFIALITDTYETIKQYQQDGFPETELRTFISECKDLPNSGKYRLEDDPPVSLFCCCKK
#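 Test system: TRPML3-YFP stable HEK293 cells. Doses: single point at 3 µM. Incubation: dye loading 1 h 37 °C then 30 min ambient, 125 s read. Signal: Fluo-8 calcium dye fluorescence, ex 470-495, em 515-575 nm. Measure: percent activation from peak-to-basal fluorescence ratio, scaled between DMSO and carbachol.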
# TRPN1 ag: zebrafish TRPN1 (NompC) channel agonism | HEK293 zebrafish TRPN1-YFP, Fluo-8 calcium fluorescence; 100% = response to 87 µM carbachol | activation, % at 3 µM | 0.18% of 220,000 active;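 active = activation above its plate's cutoff, the mean activation of test wells on that plate plus 3 SD, cut at about 19% in these data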;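 also: 0% = DMSO alone and 100% = 87 µM carbachol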
#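 Material: zebrafish TRPN1-YFP in HEK293 cells. Doses: one dose of 3 µM, 0.3% DMSO. Incubation: dye 1 h 37 °C plus 30 min RT. Measured by: intracellular calcium fluorescence with Fluo-8.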
# CRFBP-R2 block: antagonists of CRF-binding protein/CRF-R2 receptor complex; inhibition, % at 11.8 µM; AID 588475; 0.59% of 350,000 active; HEK293 CRF-R2/CRF-BP, CRF-induced calcium fluorescence;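 active = inhibition of the ligand-induced calcium signal above about 50% at the single tested concentration, limit read from the data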
# * = called active by the depositor; x = no result shown; + = active, no number.
SMILES,CRFBP-R2 agonist,VIM-2 inhibitor,IMP-1 inh,TRPML3 ag,TRPN1 ag,CRFBP-R2 block
CC(C)CN(CC(C)C)C(=S)NC1CCCCC1,-2,-2,-3,0,0,55*
CCN1CCN(Cc2ccc(NC(=O)c3ccc(C)c(NC(=O)c4ccno4)c3)cc2C(F)(F)F)CC1,-2,x,x,x,x,-11
COc1ccc(C(=O)c2sc3nc(-c4ccccc4)ccc3c2N)cc1,83*,0,-2,1,2,-126
CCOC(=O)c1cc(=O)[nH]c2ccccc12,-1,-4,-4,0,1,-2
COc1ccc(N2CCN(C3CCCCC3NS(=O)(=O)c3ccc(Cl)cc3)CC2)cc1 (stereo not drawn),70*,0,0,x,x,-37
COc1ccc(NC(=O)CC(=O)Nc2ccc(OC)cc2)cc1,-3,x,x,x,x,3
Cc1cc(C)n2nc(C(=O)OCC(=O)Nc3ccc(C)c(S(=O)(=O)N4CCOCC4)c3)nc2n1,0,x,x,x,x,-3
O=C(Nc1ccccc1)Nc1cccc(C(F)(F)F)c1,2,-3,-5,14*,24*,17
Cc1ccccc1NS(=O)(=O)c1cc2c(cc1C)NC(=O)CO2,60*,-2,-3,x,x,-85
CC1Cn2c(nc(=O)c3c2NCN(CCc2ccccc2)C3)S1 (stereo not drawn),0,1,-2,-1,2,6
Cc1nc(N(C)C)c2sc(=S)n(C)c2n1,-1,7.9*,-2,0,0,-16
CCCN1CCN(CCCNC(=O)CCNC(=O)Cn2ccc3ccccc3c2=O)CC1,0,1,5.4*,1,-1,-8
CCOC(=O)C1CCCN(C2=NC(=O)/C(=C/c3ccc(N(C)C)cc3)S2)C1 (stereo not drawn),69*,2,-1,x,x,-46
COc1cc(/C=C2\SC(=S)N(C(Cc3ccccc3)C(=O)O)C2=O)ccc1O (stereo not drawn),30,-2,-5,12*,22*,-35
Cc1c(CC(=O)N[C@@H](C)C(=O)O)c(=O)oc2c(C)c3occ(-c4ccccc4)c3cc12,-2,10*,-2,x,x,5
Cc1cc(C)n(CC(=O)NNC(=O)c2ccc(NC(=O)CC#N)cc2)n1,-1,x,x,x,x,3
CC(=O)Nc1ccc(NC(=O)COC(=O)C2CCCCC2)cc1,0,x,x,x,x,-2
CCN(CC(=O)Nc1ccccc1C(F)(F)F)C(=O)C1CC(=O)N(Cc2ccccc2)C1 (stereo not drawn),0,x,x,x,x,10
Cc1ccc(Nc2nnc(SCc3cc(=O)n4ccsc4n3)s2)c(C)c1,0,-1,3,-1,2,5
COc1cc(/C=C2/SC(=S)N(CC(=O)O)C2=O)ccc1OCC(=O)Nc1ccc(C)c(C)c1,x,-1,7.5*,x,x,x
Cc1ccc2c(CC(=O)NCc3ccc4c(c3)OCO4)coc2c1,0,-1,0,-1,0,-2
CCC1(CC)NC(=O)N(CC(=O)OC(C)C(=O)Nc2ccc(NC(C)=O)cc2)C1=O (stereo not drawn),0,x,x,x,x,-1
COc1ccc(N2CCN(C(=O)Cc3coc4cc(C)ccc34)CC2)cc1,0,1,-1,1,-1,-3
Cc1c(OC(=O)CNC(=O)OC(C)(C)C)ccc2c3c(c(=O)oc12)CCC3,4,23*,-1,2,3,-43
CCOc1ccc(S(=O)(=O)N2CN(c3cccc(C(C)=O)c3)c3nc4ccccc4nc32)cc1,0,x,x,x,x,52*
CC(=O)Nc1ccc(NC2=C(Cl)C(=O)c3ccccc3C2=O)cc1,-3,0,-1,0,-3,+
Cc1ccc2[nH]c(=O)c(CN(Cc3ccccc3)C(=S)NCCCN(C)C)cc2c1,0,0,0,0,2,-44
C/C(=N\OCC(=O)OC(C)C(=O)Nc1ccc(C(N)=O)cc1)c1ccc2c(c1)OCO2 (stereo not drawn),0,1,0,x,x,-2
CC(Sc1nc2ncc(Cl)cc2[nH]1)C(=O)Nc1ccc(C(N)=O)cc1 (stereo not drawn),-1,x,x,x,x,-23
CC1(C)N=C(c2ccccc2)C(c2ccccc2)=N1,-4,x,x,x,x,11
